Active and inactive are the calls of the source. The calls are words filed in the database; no cut-off is given here.
Legend:
[1] = Antiplatelet activity against New Zealand white rabbit platelets assessed as inhibition of PAF-induced platelet aggregation preincubated at 10 uM for 2 mins before challenge […] by spectrophotometry; format: functional; conditions: Oryctolagus cuniculus
In short: (§1)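 Washed rabbit platelets: PRP made with 5 mM EDTA (final), then washed in Ca2+-free Tyrode's with 0.35% BSA, heparin and apyrase at 37 °C for 20 min. Resuspended in Tyrode's with 1 mM Ca2+ at 2.5 × 10^8/mL, stirred at 900 rpm. Sample in DMSO (0.5% final) for 2 min at 37 °C, then ADP 20 μM, AA 100 μM or PAF 10 nM. Read-out: maximal turbidimetric light-transmission rise within 4 min. Inhibition is calculated against vehicle.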

Platelet [2] = assay: Prothrombotic activity in New Zealand white rabbit platelets assessed as increase in platelet aggregation at 100 uM by spectrophotometry; format: functional, Oryctolagus cuniculus
In short: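 Washed rabbit platelets are prepared the same way: 2.5 × 10^8/mL in Tyrode's with 1 mM Ca2+, stirred at 900 rpm at 37 °C, DMSO fixed at 0.5% final. Compound is added alone, with no agonist. Aggregation is read turbidimetrically as light transmission, with suspension set as 0% and buffer as 100%. The result is reported as % increase in aggregation.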

[3] = Antiplatelet activity against New Zealand white rabbit platelets assessed as inhibition of PAF-induced platelet aggregation preincubated at 100 uM for 2 mins before challenge […] by spectrophotometry; format: functional; conditions: Oryctolagus cuniculus
In short: (§2)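 Resuspended in Tyrode's with 1 mM Ca2+ at 2.5 × 10^8/mL, stirred at 900 rpm. Sample in DMSO (0.5% final) for 2 min at 37 °C, then ADP 20 μM, AA 100 μM or PAF 10 nM. Read-out: maximal turbidimetric light-transmission rise within 4 min. Inhibition is calculated against vehicle.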

[4] = Antiplatelet activity against New Zealand white rabbit platelets assessed as inhibition of arachidonic acid-induced platelet aggregation preincubated for 2 mins before challenge […] by spectrophotometry; format: functional, cell-based; conditions: Oryctolagus cuniculus; in short: as §1
[5] = Antiplatelet activity against New Zealand white rabbit platelets assessed as inhibition of arachidonic acid-induced platelet aggregation preincubated at 100 uM for 2 mins before challenge […] by spectrophotometry; format: functional; conditions: Oryctolagus cuniculus; in short: as §2
[6] = Antiplatelet activity against New Zealand white rabbit platelets assessed as inhibition of ADP-induced platelet aggregation preincubated for 2 mins before challenge […] by spectrophotometry; format: functional, cell-based; conditions: Oryctolagus cuniculus; in short: as §2
[7] = (§3) Antiplatelet activity against New Zealand white rabbit platelets assessed as inhibition of ADP-induced platelet aggregation preincubated at 100 uM for 2 mins before challenge […] by spectrophotometry; format: functional; conditions: Oryctolagus cuniculus; in short: as §2
[8] = Antiplatelet activity against New Zealand white rabbit platelets assessed as inhibition of PAF-induced platelet aggregation preincubated for 2 mins before challenge […] by spectrophotometry; format: functional, cell-based; conditions: Oryctolagus cuniculus; in short: as §1
cells = conditions: Oryctolagus cuniculus, New Zealand white, Platelet, read-out: INH
Platelet [9] = assay: as §3; format: functional; conditions: Oryctolagus cuniculus; in short: as §2

IC50 [6] | Compound | inhibition at 100 µM [3] | inhibition at 100 µM [5] | inhibition at 100 µM [7] | further results
– | CCCCCCCCCCCCCCCCCCNC(=O)OCC(COP(=O)([O-])OCC[n+]1ccsc1)OC (stereo unspecified) | – | – | – | inhibition at 10 µM [1]: 94.8%
– | C[C@H](Cc1cc2c(cc1O)OCO2)[C@@H](C)Cc1cc2c(cc1O)OCO2 | – | – | – | Activity (Platelet [2]): 49.5%
40.3 µM | C[C@@H]1[C@@H](c2ccc3c(c2)OCO3)c2c(c(O)cc3c2OCO3)C[C@H]1C | 0.6% | 83.7% | 84% | IC50 [4]: 71.4 µM
– | COc1ccc([C@H]2O[C@@H](c3ccc(OC)c(OC)c3)[C@@H](C)[C@H]2C)cc1OC | 94.4% | 19.4% | 51.8% | IC50 [8]: 9.1 µM
28.1 µM | C=CCc1cc(OC)c(O[C@H](C)[C@H](OC(C)=O)c2cc(OC)c(OC)c(OC)c2)c(OC)c1 | 68.1% | 93.5% | 84.7% | IC50 [8]: 79.4 µM; IC50 [4]: 60.3 µM
– | COc1cc(C[C@H](C)[C@H](C)Cc2cc3c(cc2O)OCO3)ccc1O (relative stereo) | – | – | – | Activity (Platelet [2]): 66.1%
– | COc1cc(C[C@H](C)[C@H](C)Cc2cc3c(cc2O)OCO3)c(O)cc1O (relative stereo) | 11.7% | 90.9% | 68.2% | –
– | COc1cc(O)c(C[C@H](C)[C@H](C)Cc2cc3c(cc2O)OCO3)cc1OC (relative stereo) | 7% | 73% | 71.5% | –
30 µM | COc1cc(OC)c(C[C@H](C)[C@H](C)Cc2cc3c(cc2O)OCO3)cc1O (relative stereo) | 26.7% | 96.8% | 85.2% | IC50 [4]: 29.4 µM
9.8 µM | COC1=CC(=O)C(C[C@H](C)[C@H](C)Cc2cc3c(cc2O)OCO3)=CC1=O (relative stereo) | 92% | 98.7% | 90.4% | IC50 [8]: 61.7 µM; IC50 [4]: 14 µM
– | COc1ccc([C@@H]2O[C@H](c3cc(OC)c4c(c3)OCO4)[C@@H](C)[C@@H]2C)cc1OC (relative stereo) | 42% | 54.4% | 19.1% | –
56 µM | COc1ccc([C@H]2O[C@@H](c3cc(OC)c4c(c3)OCO4)[C@H](C)[C@@H]2C)cc1OC (relative stereo) | 98.9% | 80.3% | 75.6% | IC50 [8]: 37.2 µM; IC50 [4]: 85 µM
– | COc1cc(C[C@@H](C)[C@H](C)Cc2ccc(O)c(OC)c2)ccc1O [(-)-DIHYDROGUAIARETICACID] | – | – | – | Activity (Platelet [2]): 76.4%
50.6 µM | C/C=C/c1cc(OC)c2c(c1)[C@H](C)[C@@H](c1ccc3c(c1)OCO3)O2 [(-)-LICARIN B] | 5.3% | 42.5% | 86.7% | –
– | CC(=O)Oc1ccccc1C(=O)O [ASPIRIN] | – | 99.7% | – | –
– | COC(=O)[C@H](c1ccccc1Cl)N1CCc2sccc2C1 [CLOPIDOGREL] | – | – | – | inhibition at 30 µM (cells): 80.2%
– | C/C=C/c1cc(OC)c2c(c1)[C@H](C)[C@@H](c1ccc(O)c(OC)c1)O2 [LICARIN A] | – | – | – | Activity (Platelet [2]): 66.8%
– | C[C@@H]1O[C@@H](Oc2c(-c3ccc(O)c(O)c3)oc3cc(O)cc(O)c3c2=O)[C@H](O)[C@H](O)[C@H]1O [QUERCITRIN] | 6.8% | 21.8% | 83.1% | –
34.6 µM | CC(Cc1cc2c(cc1O)OCO2)C(C)C(=O)c1ccc2c(c1)OCO2 (stereo unspecified) [SAUCERNEOL G] | 3.9% | 94.1% | 90.9% | IC50 [4]: 25.9 µM
– | C[C@@H]1[C@H]2c3cc4c(cc3O[C@@]35OCOC3=CC(=O)[C@H](C[C@H]1C)[C@H]25)OCO4 [SAUCHINONE A] | 23.6% | 28.2% | 48.2% | –
– | C[C@@H]1[C@H]2c3cc4c(cc3O[C@@]35OCOC3=CC(=O)[C@H](C[C@H]1C)[C@@H]25)OCO4 [SAUCHINONE] | 11.8% | 10.7% | – | inhibition (Platelet [9]): inactive
